Activity calls are given as the source filed them. The rule behind the calls is not given here.
How the values were obtained:
[1] = target: Tumour suppressor p53/oncoprotein Mdm2 (Homo sapiens) (UniProt P04637+Q00987); assay: Inhibition of human recombinant p53-MDM2 interaction assessed as p53 release by NMR spectroscopy relative to untreated control; type: protein assay
In short: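 Complex formed from refolded recombinant His-tagged human p53 (residues 1-312, expressed in E. coli BL21(DE3) RIL) and refolded MDM2, mixed 1:2, with excess MDM2 removed by gel filtration. Complex at 0.1 mM in 50 mM phosphate pH 7.4, 150 mM KCl, 5 mM DTT; formal protein:inhibitor molar ratio 1:1.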

[2] = Solubility of the compound in phosphate buffer at pH 7.4 by UV-Visible spectrophotometry; type: physicochemical
In short: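 10 mM DMSO stock added one microlitre at a time, 10 min apart, to 20 mM phosphate buffer with 150 mM KCl, pH 7.4, at 25 °C. Precipitation followed as the rise in light-scattering absorbance over 500–900 nm.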

M14 [3] = assay: Induction of apoptosis in human M14 cells assessed as accumulation of p53 in nuclear fraction after 48 hrs by Western blotting analysis relative to control; type: functional, cell-based
M14 [4] = assay: Induction of apoptosis in human M14 cells assessed as accumulation of p53 in nuclear fraction after 24 hrs by Western blotting analysis relative to control; type: functional, cell-based
M14 [5] = assay: Induction of p53 expression in human M14 cells after 48 hrs by Western blotting analysis; type: functional, cell-based
In short: (§1)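 Treated cells lysed in modified RIPA buffer (10 mM Tris-HCl pH 7.4, 150 mM NaCl, 1 mM EDTA, 1% NP40, 0.1% deoxycholate, 1 mM PMSF, protease inhibitors). Equal protein loads separated on 10–12% SDS-PAGE and blotted to nitrocellulose. Blocked in 10% milk/0.1% Tween-20, probed with anti-cyclin A or anti-p53 and HRP secondary; tubulin used as loading reference.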

M14 [6] = assay: Cell cycle arrest at G1/S phase in human M14 cells assessed as increase in cyclin A expression at IC50 after 48 hrs by Western blotting analysis; type: functional, cell-based; in short: as §1
M14 [7] = assay: Cell cycle arrest at G1/S phase in human M14 cells assessed as increase in cyclin A expression at IC50 after 24 hrs by Western blotting analysis; type: functional, cell-based; in short: as §1
M14 [8] = assay: Cell cycle arrest at S phase in human M14 cells assessed as change in size of nucleus after 24 hrs by DAPI staining-based fluorescence microscopy; type: functional
In short: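 M14 cells grown on coverslips and dosed after 24 h. Fixed in 3.7% formaldehyde for 30 min, quenched with 0.1 M glycine, then DAPI-stained 20 min at room temperature. Nuclear areas measured by fluorescence microscopy image analysis. Mean ± SEM of at least twenty measurements; one-way ANOVA with Bonferroni post test.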

M14 [9] = assay: Induction of apoptosis in human M14 cells after 48 hrs by propidium iodide staining-based flow cytometry; type: functional, cell-based
In short: (§2)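 5 × 10^4 M14 cells cultured 24 h, then dosed and cultured a further 24 or 48 h. Permeabilized cells labelled 30 min at 4 °C with propidium iodide in 0.1% sodium citrate/0.1% Triton X-100, then analysed by flow cytometry. For cell cycle, 10,000 events per sample assigned to G0/G1, S and G2/M. Each determination repeated three times.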

M14 [10] = assay: Cell cycle arrest in human M14 cells assessed as accumulation at G2/M phase after 24 hrs by propidium iodide staining-based flow cytometry; type: functional; details: in the assay text read “accumulation at S phase” for “accumulation at G2/M phase”; in short: as §2
M14 [11] = assay: Cell cycle arrest in human M14 cells assessed as accumulation at S phase after 24 hrs by propidium iodide staining-based flow cytometry; type: functional; in short: as §2
M14 [12] = assay: Cell cycle arrest in human M14 cells assessed as accumulation at G0/G1 phase after 24 hrs by propidium iodide staining-based flow cytometry; type: functional; details: in the assay text read “accumulation at S phase” for “accumulation at G0/G1 phase”; in short: as §2
M14 [13] = assay: Antiproliferative activity against human M14 cells assessed as cell viability incubated for 24 hrs followed by compound washout measured after 48 hrs by MTT assay; type: functional, cell-based
In short: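 M14 cells exposed for 24 h, then medium removed and cells resuspended in compound-free medium. Further incubation for 24 and 48 h, then viability read by MTT: 1 mg/mL for 1–3 h at 37 °C, formazan dissolved in DMSO, absorbance at 550 and 620 nm.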

RAW264.7 = assay: Antiproliferative activity against mouse RAW264.7 cells after 48 hrs by MTT assay; type: cell-based; details: RAW264.7, 48 h
In short: (§3)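 Cells grown at 37 °C in DMEM with 25 mM glucose, 10% fetal calf serum, penicillin/streptomycin and 2 mmol/L glutamine. 5000 cells per well; after 24 h, exposed to 100 nM–100 µM for 24 and 48 h. MTT 1 mg/mL for 1–3 h at 37 °C, formazan dissolved in DMSO, absorbance read at 550 and 620 nm. IC50 from four-parameter sigmoidal nonlinear regression.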

M14 [14] = assay: Cytostatic activity against human M14 cells at 5 to 10 uM after 24 hrs by trypan blue dye exclusion assay relative to control; type: functional, cell-based
In short: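 Exponentially growing M14 cells plated and grown 24 h. Then treated at 5 and 10 µM in 0.1% DMSO for 24, 48 or 72 h. Stained with 0.2% trypan blue and counted in a hemocytometer; percentage of dead cells calculated.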

Jurkat = assay: Antiproliferative activity against human Jurkat cells after 48 hrs by MTT assay; type: functional, cell-based; in short: as §3
Huh-7 = assay: Antiproliferative activity against human HuH7 cells after 48 hrs by MTT assay; type: functional, cell-based; details: Huh-7, 48 h; in short: as §3
MCF7 = assay: Antiproliferative activity against human MCF7 cells after 48 hrs by MTT assay; type: functional, cell-based; details: MCF7, 48 h; in short: as §3
M14 [15] = assay: Antiproliferative activity against human M14 cells after 48 hrs by MTT assay; type: functional, cell-based; details: M14, 48 h; in short: as §3
M14 [16] = assay: Induction of p53 expression in human M14 cells after 24 hrs by Western blotting analysis; type: functional, cell-based; in short: as §1

Sequence of Tumour suppressor p53/oncoprotein Mdm2 (Homo sapiens) (P04637 whole entry, looked up, the tested form may be a part): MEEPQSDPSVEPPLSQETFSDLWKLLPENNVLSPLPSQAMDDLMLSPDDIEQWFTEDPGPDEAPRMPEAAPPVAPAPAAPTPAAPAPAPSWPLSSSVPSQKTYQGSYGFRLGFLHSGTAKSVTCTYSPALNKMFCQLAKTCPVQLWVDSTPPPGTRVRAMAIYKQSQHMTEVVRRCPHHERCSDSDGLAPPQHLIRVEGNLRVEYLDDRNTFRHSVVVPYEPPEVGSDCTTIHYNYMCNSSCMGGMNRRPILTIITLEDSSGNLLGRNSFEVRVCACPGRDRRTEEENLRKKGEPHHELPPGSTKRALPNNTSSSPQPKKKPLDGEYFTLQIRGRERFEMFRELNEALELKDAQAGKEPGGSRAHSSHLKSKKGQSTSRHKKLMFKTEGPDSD
Sequence of Tumour suppressor p53/oncoprotein Mdm2 (Homo sapiens) (Q00987 whole entry, looked up, the tested form may be a part): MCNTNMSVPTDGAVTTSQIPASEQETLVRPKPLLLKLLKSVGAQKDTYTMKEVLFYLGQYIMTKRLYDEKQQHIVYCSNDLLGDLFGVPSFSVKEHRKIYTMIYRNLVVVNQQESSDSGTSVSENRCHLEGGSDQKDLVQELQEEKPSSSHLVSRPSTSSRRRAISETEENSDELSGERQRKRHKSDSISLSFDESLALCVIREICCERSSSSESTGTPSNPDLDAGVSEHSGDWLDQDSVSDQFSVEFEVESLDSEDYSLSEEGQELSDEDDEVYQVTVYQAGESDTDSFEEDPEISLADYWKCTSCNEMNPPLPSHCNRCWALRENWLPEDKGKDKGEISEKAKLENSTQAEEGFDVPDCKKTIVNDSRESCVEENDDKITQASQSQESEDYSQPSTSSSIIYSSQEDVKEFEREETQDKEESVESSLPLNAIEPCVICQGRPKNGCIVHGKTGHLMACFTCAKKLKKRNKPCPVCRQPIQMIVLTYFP

Row | SMILES | inhibition [1] | solubility [2] [µM] | Activity (M14 [3]) | Activity (M14 [4]) | Activity (M14 [5]) | Activity (M14 [6]) | Activity (M14 [7]) | Activity (M14 [8]) | Activity (M14 [9]) | Activity (M14 [10]) | Activity (M14 [11]) | Activity (M14 [12]) | Activity (M14 [13]) | IC50 (RAW264.7) [µM] | Activity (M14 [14]) | IC50 (Jurkat) [µM] | IC50 (Huh-7) [µM] | IC50 (MCF7) [µM] | IC50 (M14 [15]) [µM] | Activity (M14 [16])
1 | Cc1ccc(Cn2c(C(=O)NCc3cccc(Cl)c3)cc(C(=O)c3ccccc3)c2C)cc1 | inactive | ≤ 6.8 | inactive | Active | inactive | Active | Active | Active | Active | Active | Active | Active | inactive | > 100 | inactive | > 100 | > 100 | > 100 | 2.5 | Active
2 | Cc1c(C(=O)c2ccccc2)cc(C(=O)NCc2cccc(I)c2)n1Cc1ccccc1 |  |  | inactive | Active | inactive | Active | Active | Active | Active | Active | Active | Active | inactive | > 100 | inactive | > 100 | > 100 | > 100 | 5 | Active
3 | Cc1c(C(=O)c2ccccc2)cc(C(=O)NCc2cccc(Cl)c2)n1Cc1ccccc1 |  |  | inactive | Active | inactive |  | Active | Active | Active | Active | Active | Active | inactive | > 100 | inactive | > 100 | > 100 | > 100 | 7.5 | Active

From ChEMBL document CHEMBL2417381, “New anticancer agents mimicking protein recognition motifs” (J Med Chem, 2013)
